Results: PubChem BioAssay
Activity calls are given as the source filed them.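 How the source made its calls, unless noted: active means viability at or under a set limit in both replicates, limit being median viability minus 3 SD (cut at about 48% in these data, passing the limit was not always enough); inconclusive means at or under the limit in just one replicate; inactive means at or above the limit in both replicates.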

Columns and labels:
[1] = reduced viability of SK-BR-3 breast cancer cells – cell-based, 24 h, human, pilot screen (AID 572;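 active means viability at or below 10% of carrier control in both of two separate runs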;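 further: compound exposure lasted between 18 and 24 h rather than exactly 24 h; 100% = carrier-treated control wells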); settings: SK-BR-3 viability, CellTiter-Glo luminescence, at 10 µM, stronger effect = lower value
[2] = HUVEC growth inhibition – cell-based, human, primary screen (AID 575;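 active means viability at or below 30% in both replicate assays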;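 further: 100% = median of untreated cell wells with 0.1% DMSO on each plate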); settings: HUVEC proliferation, CellTiter-Glo luminescence, 72 h; at 10 µM; stronger effect = lower value
Summary of the method: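 Timing: 72 h treatment at 37 °C; material: HUVEC primary cells; technique: CellTiter-Glo luminescence measuring cellular ATP; controls: vehicle and MePR control wells; measure: percent of median DMSO-control luminescence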

[3] = H69AR cell proliferation blockers – human, duplicate replicates, primary screen (AID 580); settings: H69AR lung tumor cells viability, ATP luminescence, 72 h; at 10 µM; stronger effect = lower value;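 further: 100% = mean luminescence of untreated wells and 0% = no signal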
[4] = MRP1 drug-resistance reversers in H69AR cells – cell-based, doxorubicin co-treatment, pilot screen (AID 601;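 active means viability loss from added drug above about 55%, and viability with drug at most 40%, in both replicates, limit read from the data, passing the limit was not always enough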); settings: CellTiter-Glo, 72 h, at 10 µM; for differential viability (reversal): stronger effect = higher value
[5] = yeast transport mutant growth inhibition pilot in 384-well plates, post-Golgi transport modulator project (AID 636; in the data active means inhibition above about 31%); settings: absorbance 615 nm, about 18 h, stronger effect = higher value
[6] = growth suppression of yeast trafficking mutant, preliminary HTS, modulators of trafficking downstream of Golgi apparatus project, 1536-format plate, OD 615 nm (AID 637; in the data active means inhibition above about 30%); settings: yeast transport mutant growth, absorbance 615 nm, 18 h; stronger effect = higher value
[7] = H69AR cells + 2 uM doxorubicin, measured here: viability with 2 uM doxorubicin, stronger effect = lower value
[8] = H69AR cells, compound alone cytotoxicity

SMILES | viability [1] | viability [2] | viability [3] | differential viability (reversal) ([4]; H69AR cells + 2 uM doxorubicin) | viability [4, 7] [%] | viability [4, 8] [%] | inhibition [5] | inhibition [6]
COC(=O)c1ccc(-c2ccco2)n1Cc1nc(-c2ccc(OC)c(OC)c2)oc1C | 125% (inactive) | 25.9% (active) | 48.8% (active) | -8.4% (inactive) | 57.2 | 48.8 | -4.32% (inactive) | 4.73% (inactive)
CCOc1ccc(NC(=O)C2CC(=O)N(CC)C(=Nc3ccc4c(c3)OCO4)S2)cc1 (centres undefined) | 87% (inactive) | 109% (inactive) | 84% (inactive) | -0.76% (inactive) | 84.7 | 84 | -2.84% (inactive) | -5.64% (inactive)
CN1CC=C2C(C#N)=C(N)C(C#N)(C#N)C(c3cccc(Cl)c3Cl)C2C1 (centres undefined) | 115% (inactive) | 69.7% (inactive) | 61.1% (inactive) | 1.02% (inactive) | 60.1 | 61.1 | -4.67% (inactive) | 2.13% (inactive)
COc1ccc2cc3cc(C(=O)NCC4CCCO4)oc3nc2c1 (centres undefined) | 128% (inactive) | 84.8% (inactive) | 88.1% (inactive) | 4.77% (inactive) | 83.4 | 88.1 | 1.69% (inactive) | 3.44% (inactive)
CC(C)(C)NS(=O)(=O)c1ccc(CCC(=O)O)cc1 | 100% (inactive) | 105% (inactive) | 94.8% (inactive) | -5.2% (inactive) | 100 | 94.8 | -3.42% (inactive) | -1.45% (inactive)
CC(=O)[C@@]1(O)CC[C@H]2[C@@H]3C[C@H](C)C4=CC(=O)C=C[C@]4(C)[C@@]3(F)[C@@H](O)C[C@@]21C | 100% (inactive) | 92.3% (inactive) | 93.2% (inactive) | -9.97% (inactive) | 103 | 93.2 | -0.91% (inactive) | 7.83% (inactive)
Cc1noc(C)c1CSc1nnc2scc(-c3ccc(Cl)cc3)n12 | 88% (inactive) | 113% (inactive) | 91.6% (inactive) | 4.96% (inactive) | 86.7 | 91.6 | -8.63% (inactive) | 1.13% (inactive)
COc1ccc(NC(=O)CCc2ccccc2)cc1NC(=O)c1ccco1 | 64% (inactive) | 58.4% (inactive) | 56.6% (inactive) | -20.6% (inactive) | 77.2 | 56.6 | -7.12% (inactive) | 9.68% (inactive)
Cc1cc(=O)n2nc(N3CCC(C(=O)N4CCN(Cc5ccccc5)CC4)CC3)sc2n1 | 97% (inactive) | 108% (inactive) | 91.1% (inactive) | 7.01% (inactive) | 84.1 | 91.1 | -3.24% (inactive) | -1.27% (inactive)
CC1(C)CC(=O)C2=C(C1)NC(=O)CC2C(=O)NCc1ccc(F)cc1 (centres undefined) | 106% (inactive) | 110% (inactive) | 111% (inactive) | 15.3% (inactive) | 95.5 | 111 | -4.05% (inactive) | 1.64% (inactive)
CCOC(=O)c1c(C)[nH]c(C)c1C(=O)COC(=O)CNC(=O)c1ccc(OCC)cc1 | 96% (inactive) | 77.9% (inactive) | 88.3% (inactive) | 4.05% (inactive) | 84.2 | 88.3 | -2.34% (inactive) | -0.66% (inactive)
CCNc1ccc(S(=O)(=O)C(F)(F)F)cc1NC(=O)C12CCC(CC1)C2 | 102% (inactive) | 102% (inactive) | 92.3% (inactive) | -3.33% (inactive) | 95.7 | 92.3 | 1.78% (inactive) | 2% (inactive)
Cc1c(N=C2SCC(=O)N2c2c(C)n(C)n(-c3ccccc3)c2=O)c(=O)n(-c2ccccc2)n1C | 120% (inactive) | 113% (inactive) | 94.2% (inactive) | 3.54% (inactive) | 90.6 | 94.2 | -1.43% (inactive) | -1.31% (inactive)
CN1C(C(=O)Nc2ccccn2)=C(O)c2ccccc2S1(=O)=O | 115% (inactive) | 94.7% (inactive) | 101% (inactive) | 13.4% (inactive) | 87.7 | 101 | 0.39% (inactive) | -0.83% (inactive)
O=C(c1cnn2c(C(F)F)cc(-c3ccccc3)nc12)N1CCN2CCCC2C1 (centres undefined) | 103% (inactive) | 103% (inactive) | 79.1% (inactive) | -1.71% (inactive) | 80.8 | 79.1 | -4.79% (inactive) | 1.82% (inactive)
Cc1nc(CCNS(=O)(=O)c2cccs2)cs1 | 86% (inactive) | 105% (inactive) | 97.5% (inactive) | 11.5% (inactive) | 86 | 97.5 | 7.92% (inactive) | -12.8% (inactive)
COc1ccc(NC(=O)CSc2ccccn2)cc1OC | 87% (inactive) | 97.3% (inactive) | 95.1% (inactive) | 20.2% (inactive) | 74.9 | 95.1 | 2% (inactive) | 1.82% (inactive)

SMILES | viability [1] | viability [2] | viability [3] | differential viability (reversal) ([4]; H69AR cells + 2 uM doxorubicin) | viability [4, 7] [%] | viability [4, 8] [%] | inhibition [5] | inhibition [6]
CCc1ccccc1N1C(=O)C2CC(C)=C(C)CC2C1=O (centres undefined) | 89% (inactive) | 104% (inactive) | 103% (inactive) | 18% (inactive) | 84.7 | 103 | -5.73% (inactive) | 0% (inactive)
Clc1cccc(-c2nnc3sc(-c4ccccc4)nn23)c1 | 86% (inactive) | 124% (inactive) | 89.5% (inactive) | -3.02% (inactive) | 92.6 | 89.5 | -0.27% (inactive) | -4% (inactive)
COc1ccc(NC(=O)CSc2c(C)nn(-c3nnc(C)c(=O)[nH]3)c2C)cc1 | 101% (inactive) | 98.2% (inactive) | 113% (inactive) | 17% (inactive) | 95.5 | 113 | -0.41% (inactive) | -6.45% (inactive)
COc1ccc(N2C(=O)c3cccc4cccc(c34)C2=O)nn1 | 82% (inactive) | 90.8% (inactive) | 92.3% (inactive) | -7.67% (inactive) | 100 | 92.3 | -5.89% (inactive) | 5.09% (inactive)
CCCC(OC(=O)CN1C(=O)COc2ccccc21)C(=O)NC1CCCC1 (centres undefined) | 63% (inactive) | 107% (inactive) | 91.7% (inactive) | 1.34% (inactive) | 90.3 | 91.7 | -7.12% (inactive) | 3.09% (inactive)
Cc1nc(NC2=NCN(CCCN3CCOCC3)CN2)nc2c(C)cccc12 | 158% (inactive) | 67.4% (inactive) | 53.4% (inactive) | -12.3% (inactive) | 65.8 | 53.4 | -4.34% (inactive) | 0.16% (inactive)
N#CC1=C(N)Oc2c(ccc3cccnc23)C1c1cccnc1 (centres undefined) | 111% (inactive) | 60% (inactive) | 15.1% (active) | -10.9% (inactive) | 26 | 15.1 | -7.53% (inactive) | 5% (inactive)
COc1cccc(OCc2nnc(SCC(=O)OCc3ccccc3)o2)c1 | 101% (inactive) | 108% (inactive) | 97% (inactive) | 5.81% (inactive) | 91.2 | 97 | -6.93% (inactive) | -3.09% (inactive)
COC(=O)c1c(NC(=O)CCc2ccc(C)o2)sc(C)c1C | 112% (inactive) | 90.5% (inactive) | 81.7% (inactive) | 1.81% (inactive) | 79.9 | 81.7 | -2.4% (inactive) | 1.27% (inactive)
COCCc1ccc(OCC(O)CNC(C)C)cc1 (centres undefined) | 117% (inactive) | 70.4% (inactive) | 98.3% (inactive) | -7.28% (inactive) | 106 | 98.3 | -2.86% (inactive) | 1.33% (inactive)
CCOC(=O)c1cnc2c(OC)cccc2c1N1CCN(c2ccc(OC)cc2)CC1 | 124% (inactive) | 66.1% (inactive) | 79.6% (inactive) | 20.9% (inactive) | 58.7 | 79.6 | -3.38% (inactive) | 0.63% (inactive)
CC(C)OC(=O)CCCCCN1C(=O)CSC1=S | 108% (inactive) | 86.7% (inactive) | 68.2% (inactive) | -7.49% (inactive) | 75.7 | 68.2 | -0.67% (inactive) | -6.13% (inactive)
Cc1ccc(C)c(-n2nnnc2SCC(=O)NCCC2=CCCCC2)c1 | 91% (inactive) | 73.5% (inactive) | 93.2% (inactive) | -11.3% (inactive) | 105 | 93.2 | -4.66% (inactive) | 2.36% (inactive)
CC(=O)Nc1ccc(N=Cc2nc(-c3ccc(C)cc3)oc2O)cc1 | 102% (inactive) | 96.2% (inactive) | 94.5% (inactive) | 1.61% (inactive) | 92.9 | 94.5 | 0% (inactive) | -1.8% (inactive)
COC(=O)Nc1ccc(S(=O)(=O)N2CCCCCC2)cc1 | 99% (inactive) | 93.7% (inactive) | 80.3% (inactive) | -10.7% (inactive) | 91 | 80.3 | -10.1% (inactive) | -2% (inactive)
COC(=O)CC(C(=O)Nc1cc(C(=O)OC)cc(C(=O)OC)c1)N1CCN(C)CC1 (centres undefined) | 132% (inactive) | 99.5% (inactive) | 95.6% (inactive) | 5.77% (inactive) | 89.8 | 95.6 | -5.62% (inactive) | -7.9% (inactive)
